Experimental data taken from paper PMC3809117 (AIDS (London, England), 2009).

Tests used:
J89 cells = assay: MTT cytotoxicity/proliferation assay in J89 cells; type: cell-based; conditions: 24 h, at concentrations used to induce LTR expression
Summary of the method: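 Cells were washed in PBS and incubated 24 h across a range of inhibitor concentrations, then assayed with an MTT proliferation kit. Percent proliferating cells was calculated relative to cells in drug-free medium. Run in triplicate.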

[1] = system: latent HIV in resting CD4+ T cells; type: cell-based, HIV-1; conditions: resting CD4+ T cells of aviremic patients on ART, 24 h exposure, compared to PHA
Summary of the method: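 Resting CD4+ T cells came from leukapheresis by negative selection, from patients with plasma RNA <50 copies/ml. Cells were plated at 2.5, 0.5 or 0.1 million per well and exposed to drug for 24 h. PHA comparator: 1 µg/ml PHA-L, five-fold irradiated allogeneic PBMCs and 20 U/ml IL-2. Cells were then washed and co-cultured with CD8-depleted PBMC. p24 ELISA was read on days 15 and 19, and IUPM derived by maximum likelihood.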

HIV LTR in J89 cells = assay: LTR-driven GFP expression in J89 cells by flow cytometry; type: cell-based; conditions: overnight incubation with HDACi
Summary of the method: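 Latently infected Jurkat line carrying EGFP as a reporter of Tat-driven HIV LTR expression, grown in RPMI 1640 with 10% FBS at 37°C, 5% CO2. Cells were PBS-washed, exposed overnight to inhibitor, then fixed in PBS with 2% paraformaldehyde. Live cells were gated, with two-parameter analysis to separate GFP from background. From 10 000 events, %GFP+ was reported as mean ± SE of three independent experiments.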

HDACs = conditions: HDAC isoforms inhibited; cited from earlier work
[2] = system: latent HIV in resting CD4+ T cells; conditions: cited from earlier work

| SMILES | cell proliferation (MTT) (J89 cells) | induction of virus outgrowth (recovery of replication-competent HIV) [1] | LTR activation (LTR-driven GFP expression) (HIV LTR in J89 cells) | Selectivity (HDACs) | viral outgrowth from resting CD4+ T cells of aviremic HIV-infected individuals on ART [2] |
| --- | --- | --- | --- | --- | --- |
| CCC(=O)CCCCC[C@@H]1NC(=O)[C@H]2CCCCN2C(=O)[C@H]([C@@H](C)CC)NC(=O)[C@H](Cc2cn(OC)c3ccccc23)NC1=O [Apicidin, apicidin] | slightly antiproliferative | suboptimal | induced LTR activation | HDAC1, 2, 3 |  |
| O=C(CCCCCCC(=O)Nc1ccccc1)NO [SAHA, suberoylanilide hydroxamic acid] |  |  |  |  | induce viral outgrowth |
| CCCC(CCC)C(=O)O [VPA, valproic acid] | did not perturb cell proliferation | effective at inducing virus | effectively induced LTR expression |  | induce viral outgrowth |
